Results: PubChem BioAssay
A number with no mark means an inactive call.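 The calls were made as follows, unless noted: active = growth inhibition above 25% in both replicates, a cutoff set 3 SD above the mean; inconclusive = above 25% in only one replicate; inactive = the rest.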

Assay: growth suppression of yeast trafficking mutant, preliminary HTS, modulators of trafficking downstream of Golgi apparatus project, 1536-format plate, OD 615 nm (AID 637; in the data active = inhibition above about 30%)
Conditions: yeast transport mutant growth, absorbance 615 nm, 18 h; hits give high values

Row | Compound | inhibition [%]
1 | CCCCN=CC1=C(O)C(C(=O)OC)C(C)(C)CC1=O (stereo not given) | 25.8
2 | Cc1ccc(C)c(C(=O)CC2(O)C(=O)N(C)c3ccccc32)c1 (stereo not given) | -1.5
3 | CC(=O)C1=C(C)Nc2ncnn2C1c1cccc(OCc2ccccc2)c1 (stereo not given) | 1.5
4 | Cc1ccc(C(=O)CC2(O)C(=O)N(C)c3ccc(Br)cc32)c(C)c1 (stereo not given) | -0.83
5 | Fc1cccc(Nc2ncnc3c2cnn3-c2ccccc2)c1 | -1.67
6 | COc1ccc(NC(=O)NCCN2C(=O)C3C4C=CC(C4)C3C2=O)cc1 (stereo not given) | 0.33
7 | Cc1ccc(C)c(NC(=O)CSc2nnc(-c3ccccc3)o2)c1 | -4.5
8 | O=C(NCCCN1CCOCC1)c1cc(-c2ccc(O)cc2)on1 | -4
9 | CCOC(=O)c1ccc(NC(=O)Cn2cc3c(n2)CCC(C)C3)cc1 (stereo not given) | -2.13
10 | N#C/C(C(=O)N1CCOCC1)=C1/SC=C(c2ccccc2)N1c1ccccc1 | 1.67
11 | COc1ccc(C(=O)c2coc3ccc(O)c(CN4CCCCC4)c23)cc1 | 5.33
12 | CCn1c(C(=O)N2CCC(C(=O)N3CCN(c4ccccn4)CC3)CC2)cc2sccc21 | -3.5
13 | CCOC(=O)N1CCN(Cc2nc3c(c(=O)n(C)c(=O)n3C)n2Cc2ccccc2)CC1 | 2.62
14 | CN1CCN(C(=O)c2ccc(CS(=O)(=O)c3c(Cl)cccc3Cl)o2)CC1 | -2.46
15 | CN(C)CCCN1C(=O)c2oc3ccc(Cl)cc3c(=O)c2C1c1cccnc1 (stereo not given) | 3.5
16 | O=C(CSc1nnc2ccccn12)c1ccccc1 | -3.44
17 | Cc1ccccc1Cn1ccc(NC(=O)c2onc(C)c2Cl)n1 | -4.17
18 | CN(CCCNC(=O)c1cn(C)c2ccc(S(=O)(=O)N(C)C)cc2c1=O)c1ccccc1 | -1
19 | NC(=O)CN1C(=O)C(O)(CC(=O)c2ccccc2O)c2ccccc21 (stereo not given) | -1.17
20 | CC(C)CCN(C)C1CCN(S(=O)(=O)c2ccc(F)cc2)CC1 | -4.33

Row | Compound | inhibition [%]
21 | COc1ccc(C(C)N2CC34C=CC(O3)C(C(=O)OCC(C)C)C4C2=O)cc1 (stereo not given) | -2.33
22 | COc1ccc(Cl)cc1S(=O)(=O)N1CCN(c2ccc(F)cc2)CC1 | 12.7
23 | Cc1sc2nc(SCC(=O)NCCO)n(C)c(=O)c2c1C | -8.33
24 | CC(=O)NCCc1nc2ccccc2[nH]1 | -2.33
25 | CCN1C(=O)c2cccc3c(NC(=O)c4ccc(S(=O)(=O)N(C)C)cc4)ccc1c23 | -7.17
26 | Cc1nc2ccccc2c2oc(C(=O)N3CCN(C(=O)c4ccco4)CC3)cc12 | 1.67
27 | c1ccc(Cn2nnc3c(N4CCCCCC4)ncnc32)cc1 | 2.83
28 | COC(=O)c1cn(C(=O)c2ccc(Br)o2)c2ccccc12 | -1.33
29 | CS(=O)(=O)Nc1ccccc1C(=O)O | -5.17
30 | Cn1cccc1Cc1nnc(SCC(=O)NCC2CCCO2)n1-c1ccc(F)cc1 (stereo not given) | -2.33
31 | Cc1ccc(Cn2c(=O)c3ccccc3n3c(CCC(=O)O)nnc23)cc1 | 0.33
32 | COc1ccc(OCCSc2nc3ccccc3n2CC(=O)O)cc1 | -2
33 | CCCCSc1nc2c(cnn2-c2ccc(F)cc2)c(=O)[nH]1 | 0.5
34 | CCOc1ccc(NC(=O)C(C)Sc2nnc(C)n2C)cc1 (stereo not given) | -1.17
35 | CCOc1ccc2[nH]c(C)cc(=O)c2c1 | -9.02
36 | Cc1nc2ccccc2c2oc(C(=O)N3CCC(N4CCCCC4)CC3)cc12 | 0.17
37 | O=C(O)c1ccc2c(c1)C(=O)N(c1ccc(Cl)cn1)C2=O | 0.33
38 | COc1cccc(-c2nc(CS(=O)(=O)CC(=O)NCc3ccc(Cl)cc3)c(C)o2)c1 | -2.3
39 | COc1ccc(C(NC(=O)c2ccco2)c2ccc(OC)c(OC)c2)cc1 (stereo not given) | -3.17
40 | CCOC(=O)N1CCC(NC(=O)CN2C(=O)CCSc3ccccc32)CC1 | -1.15

Assay: OD615 S. cerevisiae growth inhibition, permissive medium, pilot counter-assay, permissive growth control for S. cerevisiae lifespan shortening project (AID 705)
Conditions: OD615, 24 h, at 10 µM, hits give high values
In short: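 System: S. cerevisiae with engineered DeaD lifespan system / Measured by: absorbance (optical density) at 615 nm / Read-out: reduction in yeast growth (OD615) / Times: 4 h cell pre-growth, 24 h exposure at 30 °C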

Row | Compound | growth inhibition [%]
41 | CCCCN=CC1=C(O)C(C(=O)OC)C(C)(C)CC1=O (stereo not given) | -1.01
42 | Cc1ccc(C)c(C(=O)CC2(O)C(=O)N(C)c3ccccc32)c1 (stereo not given) | -8.69
43 | CC(=O)C1=C(C)Nc2ncnn2C1c1cccc(OCc2ccccc2)c1 (stereo not given) | -3.25
44 | Cc1ccc(C(=O)CC2(O)C(=O)N(C)c3ccc(Br)cc32)c(C)c1 (stereo not given) | 2.26
45 | Fc1cccc(Nc2ncnc3c2cnn3-c2ccccc2)c1 | -5.18
46 | COc1ccc(NC(=O)NCCN2C(=O)C3C4C=CC(C4)C3C2=O)cc1 (stereo not given) | -5.58
47 | Cc1ccc(C)c(NC(=O)CSc2nnc(-c3ccccc3)o2)c1 | -4.45
48 | O=C(NCCCN1CCOCC1)c1cc(-c2ccc(O)cc2)on1 | -9.88
49 | CCOC(=O)c1ccc(NC(=O)Cn2cc3c(n2)CCC(C)C3)cc1 (stereo not given) | -3.82
50 | N#C/C(C(=O)N1CCOCC1)=C1/SC=C(c2ccccc2)N1c1ccccc1 | -1.56
51 | COc1ccc(C(=O)c2coc3ccc(O)c(CN4CCCCC4)c23)cc1 | -3.45
52 | CCn1c(C(=O)N2CCC(C(=O)N3CCN(c4ccccn4)CC3)CC2)cc2sccc21 | -11.8
53 | CCOC(=O)N1CCN(Cc2nc3c(c(=O)n(C)c(=O)n3C)n2Cc2ccccc2)CC1 | -8.18
54 | CN1CCN(C(=O)c2ccc(CS(=O)(=O)c3c(Cl)cccc3Cl)o2)CC1 | -7.05
55 | CN(C)CCCN1C(=O)c2oc3ccc(Cl)cc3c(=O)c2C1c1cccnc1 (stereo not given) | -2.16
56 | O=C(CSc1nnc2ccccn12)c1ccccc1 | -13.8
57 | Cc1ccccc1Cn1ccc(NC(=O)c2onc(C)c2Cl)n1 | -7.95
58 | CN(CCCNC(=O)c1cn(C)c2ccc(S(=O)(=O)N(C)C)cc2c1=O)c1ccccc1 | 1.83
59 | NC(=O)CN1C(=O)C(O)(CC(=O)c2ccccc2O)c2ccccc21 (stereo not given) | 1.61
60 | CC(C)CCN(C)C1CCN(S(=O)(=O)c2ccc(F)cc2)CC1 | -7.46

Row | Compound | growth inhibition [%]
61 | COc1ccc(C(C)N2CC34C=CC(O3)C(C(=O)OCC(C)C)C4C2=O)cc1 (stereo not given) | -0.88
62 | COc1ccc(Cl)cc1S(=O)(=O)N1CCN(c2ccc(F)cc2)CC1 | -13
63 | Cc1sc2nc(SCC(=O)NCCO)n(C)c(=O)c2c1C | -9.24
64 | CC(=O)NCCc1nc2ccccc2[nH]1 | -3.03
65 | CCN1C(=O)c2cccc3c(NC(=O)c4ccc(S(=O)(=O)N(C)C)cc4)ccc1c23 | -11.7
66 | Cc1nc2ccccc2c2oc(C(=O)N3CCN(C(=O)c4ccco4)CC3)cc12 | -6.06
67 | c1ccc(Cn2nnc3c(N4CCCCCC4)ncnc32)cc1 | -13
68 | COC(=O)c1cn(C(=O)c2ccc(Br)o2)c2ccccc12 | 4.04
69 | CS(=O)(=O)Nc1ccccc1C(=O)O | -7.19
70 | Cn1cccc1Cc1nnc(SCC(=O)NCC2CCCO2)n1-c1ccc(F)cc1 (stereo not given) | -11.2
71 | Cc1ccc(Cn2c(=O)c3ccccc3n3c(CCC(=O)O)nnc23)cc1 | 2.68
72 | COc1ccc(OCCSc2nc3ccccc3n2CC(=O)O)cc1 | -2.19
73 | CCCCSc1nc2c(cnn2-c2ccc(F)cc2)c(=O)[nH]1 | -7.35
74 | CCOc1ccc(NC(=O)C(C)Sc2nnc(C)n2C)cc1 (stereo not given) | -3.46
75 | CCOc1ccc2[nH]c(C)cc(=O)c2c1 | -12.8
76 | Cc1nc2ccccc2c2oc(C(=O)N3CCC(N4CCCCC4)CC3)cc12 | -9.32
77 | O=C(O)c1ccc2c(c1)C(=O)N(c1ccc(Cl)cn1)C2=O | -12.8
78 | COc1cccc(-c2nc(CS(=O)(=O)CC(=O)NCc3ccc(Cl)cc3)c(C)o2)c1 | -8.85
79 | COc1ccc(C(NC(=O)c2ccco2)c2ccc(OC)c(OC)c2)cc1 (stereo not given) | -14.2
80 | CCOC(=O)N1CCC(NC(=O)CN2C(=O)CCSc3ccccc32)CC1 | 5.44
